Measurements as given in the EternaBench riboswitch data.

System: MS2 coat protein
Assay: apparent Kd, MS2 coat protein; higher = weaker binding; RNA-MaP array; FMN 200 µM where present
In short: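 In 100 mM Tris-HCl pH 7.5, 80 mM KCl, 4 mM MgCl2, BSA, DTT, yeast tRNA and Tween-20, SNAP-549-labelled MS2 coat protein was titrated from 0.7 or 1.5 nM, doubling to 3 µM, over designs transcribed by stalled E. coli RNA polymerase on Illumina sequencing-chip clusters. This was done first without ligand, then with ligand held constant. After green signal was normalised to red-channel RNA signal and control-cluster median Fmax, the apparent Kd was taken as the median of filtered per-cluster binding-curve fits.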

[1] = designed as: ON switch for flavin mononucleotide, no ligand
[2] = ligand present: flavin mononucleotide, designed as: ON switch for flavin mononucleotide
[3] = designed as: OFF switch for flavin mononucleotide, no ligand
[4] = ligand present: flavin mononucleotide, designed as: OFF switch for flavin mononucleotide

Sequence	apparent Kd [1] [nM]	apparent Kd [2] [nM]	apparent Kd [3] [nM]	apparent Kd [4] [nM]
UCUCGUGUUCAGAAGGGCAAUCAACGAACAUGAGGAUCACCCAUGUUCUGCAGGAUAUGAACGGGUGGGAGCCCUGCGAAGGGC	104	15	–	–
AAUUGACACGUAGGAUAUCGAUCUAAAUUAACUCGAGAAGGACGUACAUGAGGAUCACCCAUGUUUAAUGGAGUAGAUAUGUUG	–	–	121	398
GCACGGUAAGUGAGGAUAUACCUCUGGAUACAGAGGUAGAAGGCACAUGAGGAUCACCCAUGUCCUAGCCGUGC	–	–	36.7	271
UUGCGCUGUCGAGAGGAUAUGCGGUGUUGGACAUGAGGAUCACCCAUGUUAGCGAUAGCUUUACGGUAGAAGGCUCUUCAGCUGC	138	56.9	–	–
UUACCUCAUGAGAAGGACAUGAGGAUCACCCAUGUAGGAUAUCGUGGAAGACUGGUAUUGAAUCUUCGGAUUCAAUACCUGUCU	317	15.7	–	–
CGUGCGUCGACAGGAUAUACAGAUUGGCUCCGGUACAUGAGGAUCACCCAUGUAGAAGGGUCACGCACAGUUAGUUCGUUAUUA	–	–	8.52	37.9
GUUUUCGCAUGAGGAUAUGCUCGCAUUUCAAGAGCAGAAGGUAUGUCUAUAGACAUGAGGAUCACCCAUGUAUUUAUCAUUGAA	273	118	–	–
UAUAAAAUUAUAGGAUAUCGAUAUCAAAGAUAUCGAGAAGGGUGAAUAUAAUAUUAUCUGUACAUGAGGAUCACCCAUGUUUAU	276	87.2	–	–
CCCAUCAGAGGAUAUACAUGAGGAUCACCCAUGUCAAUCGAACGGGAUGGGAGGUUAGGUAGAAGGUUGUGGAA	–	–	15.2	16.9
UUCAACGAUGAAGGAUAUGUAUAAACAUGAGGACAUGAGGAUCACCCAUGUUGAUCACCCAUGUAGCAGAAGGUCAACAUGAGG	360	142	–	–
UGAACUAUGUAGAAGGCCCUCAUUAAUAUGAAGGGAGGAUAUACAUGAGGAUCACCCAUGUGAAGAGCAAGAGGGUUUAACAGA	–	–	89.1	479
AAGAAACAUGAGGAUCACCCAUGUAAGAUAAACACAGGAUAUGCGAAAAGAAACAAAGAAGCAGAAGGGUGAAGAA	68.2	19.7	–	–
CUAUCGCAAGGAUAUACAUGAGGAUCACCCAUGUGGAAGAAUGGCCCAAAUCUAACAUGUAGAAGGUGCUAAAA	–	–	40.6	64.9
AAGACGUAAGGAUAUAUUAUGGGACAAUGAAGGAAGAUAAAACAUGAGGAUCACCCAUGUAGAAGGUGCAAAGA	–	–	45.9	41.5
GGGAGUGGAGGGAAUAACAUGAGGAUCACCCAUGUAUGGGAGAGAAGGCAGGUCGGAGGGCGAUCUGAGGAUAUUUAGACUCUU	8.99	8.08	–	–
AGUGGACAUGAGGAUCACCCAUGUAUGCUGGCAUGAGGAUAUCCGAUUCGUUUCGACUAAGGAGAAGGCAUAGCCC	97.2	31.3	–	–
UGUCGGAGCAGAGGAUAUUACAUGAGGAUCACCCAUGUAUGAACCAAUAGCUAGAAACAGCAAUGUAAGAAGGCUGCUCCGACA	–	–	8.97	113
UCAUAUAAACAAGGAUAUCAAUUAUUUACACAUCCUACAUGAGGAUCACCCAUGUUUUAAUAUUUUGAGAAGGUGUAAUGUCGG	24	29.9	–	–
CGCUGUCACGCAGGAUAUGCAUUGGAUUCCAAUGCAGAAGGGCGAUUACAUGAGGAUCACCCAUGUGCUGACAGUGAAGAAGAG	1300	65.9	–	–
GGGUCCAUCGGAGGAUAUCAUGUAAAUACAUGAGGAUCACCCAUGUCGAUGGAGACAUCGGAGAUUGAGAAGGCCGAUGUACCG	209	10.5	–	–
UGAUACAUGAGGGUCUCCCAUGACAUGAGGAUCACCCAUGUGCAGGAUAUACGUGUGAUGGUAUAGUAGAAGGGCAGUCUAUGU	–	–	102	133

Sequence	apparent Kd [1] [nM]	apparent Kd [2] [nM]	apparent Kd [3] [nM]	apparent Kd [4] [nM]
GCACGGUAAGUGAGGAUAUACCUCUGGAUACAGAGGUAGAAGGCACAUGAGGAUCACCCAUGUUCCAGCCGUGC	–	–	17.9	74.8
AUUGAUGUUGAGGAUAUGCUUUUAUUUGUUCUUGCAGAAGGCGAUACAUGAGGAUCACCCAUGUUCAUGGAAGU	–	–	51.6	46.6
AUCAGCUCGUCAGGAUAUACGUCACUGCUUCGGCAGUGUGGUAAGAUUACAUGAGGAUCACCCAUGUAGAAGGGACGAGCUGAU	–	–	6	8.61
AAGACCAGAGGAUAUCAGACGCGGCACAUGAGGAUCACCCAUGUAUUCCCGUCUGCCGACUGAGAAGGUUGGAAAG	–	–	12.5	17
UCAUGGUAGCAGGAUAUGCUUGUUUUUUUUUUUGCAGAAGGGCUUACAUGAGGAUCACCCAUGUGAGAGGUCUA	–	–	14.5	21.6
CAAAACAUCUCCGUGUUUGUCGAACAUGAGGAUCACCCAUGUAGAAGGCAUCGCGCGACGCAGGAUGAGGAUAUACGCUGGAUG	–	–	6.43	11
CCGGAAUCCUAGGAUAUGCUAGACGAGAGUCUAGCAGAAGGAGGAACAUGAGGAUCACCCAUGUGUCCUACCGG	–	–	17.7	21
AAGGAGUGAGGAUAUGCUGCUCGUCACUUGCGUGAUGAGUAGCAGAAGGCACAUGAGGAUCACCCAUGUAAAAA	–	–	41.5	49.7
AAAAUACAUGAGGAUCACCCAUGUCAGGAUAUUCCUGCAGCCUUGAAUAUGGGCUGGUGAAGAAGGGACGGUGA	–	–	40.1	105
GCCAUCGCAUGAGGAUAUGCUCGGGUUUCCCGAGCAGAAGGCAUGCCAUAAGACAUGAGGAUCACCCAUGUAGUUAAGAUGGCA	5.36	5.4	–	–
UUCAUCGAUGAAGGAUAUCUAUGUCCAACAUGAGGAUCACCCAUGUUGAGGAUUACCUAUGUGUAGGAGAAGGUCAAUAUAACU	7.02	6.28	–	–
UUAAUGUGAGGAUAUCAGGUGUGCUAGCGUACUGGUACAUCUGAGAAGGCACAUGAGGAUCACCCAUGUUCCUU	–	–	16.4	55.3
GGGCAAUAGUAGAAGGGAUAUACGAAAGGUAUAUCAGGAUAUACAUGAGGAUCACCCAUGUUCUAACAGUGAUAGUCCUCCCUA	–	–	24.3	171
UCUACAUAGAUUCAUCAAUACAGUAAGGAUAUGAGAUACAUGAGGAUCACCCAUGUGCAUGUGGAUUAGAAGGUACAAUUAACU	–	–	16.8	14.9
CCGGAAAGGAAGGAUAUGCUAGACGAGAGUCUAGCAGAAGGUCCUACAUGAGGAUCACCCAUGUGGCCUCCCGG	–	–	139	627
UGGCUGAGUCGAGGAUAUGAUCUUCAUAUAAUAACAUGAGGAUCACCCAUGUAUAAUUACAUGGAUCAGAAGGCGACUCAGCCA	–	38.1	–	–
GUGCCUAACUAGAAGGCAGCAUGCAAAGCAUUCUGAGGAUAUGGGUUCCGGAAACGGACAUGAGGAUCACCCAUGUGGCACAAA	482	34.7	–	–
UGAAGUGGCGACAUGAGGAUCACCCAUGUAUGGUAUUCAACCAGAAGGCAUGUUGAGGAAUUACAUGAGGAUAUGGGAGAUCUA	314	121	–	–
AGUGUCAUCGAGAAGGCCUCAACAUGAGGAUCACCCAUGUUGUAAUAUGGGAGGAUAUCGAUGAUACAGCUACGUUUCGUAGCU	18.9	5.65	–	–
AUUUAGUGCGAGAAGGCGUGGUCACAUGAGGAUCACCCAUGUCAGUACACGAGGAUAUCGAUCCGCUAUGUAAACCUAGGCGGC	101	6.89	–	–
UAGGACUACGUAGGAUAUGUAGUAGAUUACUACAUGAGGAUCACCCAUGUAAGCAUGUUAUUAGGACAGAAGGACGUGGUAAAU	30.4	11.1	–	–
